Source: ChEMBL document CHEMBL4014276, “Diphenylurea derivatives for combating methicillin- and vancomycin-resistant Staphylococcus aureus” (Eur J Med Chem, 2017)
Values after ≈ are worked out from the molar mass of the structure shown. Active and inactive are the calls of the source. No cut-off for these calls is given here.

Tests used:
Staphylococcus aureus [1] = assay: Bactericidal activity against Staphylococcus aureus RN4220 NRS107 clinical isolate after 18 hrs by broth microdilution method; format: functional; conditions: RN4220 NRS107, 18 h
Summary of the method: (§1)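 From MIC wells without visible growth, 5 uL spotted onto Tryptic soy agar, incubated 37 °C for at least 18 h; MBC taken as lowest concentration giving 99.9% growth inhibition.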

Staphylococcus aureus [2] = assay: Bactericidal activity against methicillin-resistant Staphylococcus aureus USA400 NRS123 clinical isolate after 18 hrs by broth microdilution method; format: functional; conditions: USA400 NRS123, 18 h; summary of the method: as §1
Staphylococcus aureus [3] = assay: Antibacterial activity against methicillin-resistant Staphylococcus aureus USA100 NRS382 clinical isolate after 20 hrs by broth microdilution method; format: functional; conditions: USA100 NRS382, 20 h
Summary of the method: (§2)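 CLSI broth microdilution in cation-adjusted Mueller Hinton broth; compounds serially diluted, triplicate samples; 37 °C, 20 h. MIC read visually as lowest concentration with no visible growth; mean of triplicate determinations reported.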

Staphylococcus aureus [4] = assay: Bactericidal activity against methicillin-resistant Staphylococcus aureus USA100 NRS382 clinical isolate after 18 hrs by broth microdilution method; format: functional; conditions: USA100 NRS382, 18 h; summary of the method: as §1
Staphylococcus aureus [5] = assay: Bactericidal activity against methicillin-resistant Staphylococcus aureus USA200 NRS383 clinical isolate after 18 hrs by broth microdilution method; format: functional; conditions: USA200 NRS383, 18 h; summary of the method: as §1
Staphylococcus aureus [6] = assay: Bactericidal activity against methicillin-resistant Staphylococcus aureus USA300 NRS384 clinical isolate after 18 hrs by broth microdilution method; format: functional; conditions: USA300 NRS384, 18 h; summary of the method: as §1
Staphylococcus aureus [7] = assay: Antibacterial activity against vancomycin-resistant Staphylococcus aureus VRSA4 after 20 hrs by broth microdilution method; format: functional; conditions: VRSA4, 20 h; summary of the method: as §2
Staphylococcus aureus [8] = assay: Bactericidal activity against vancomycin-resistant Staphylococcus aureus VRSA4 after 18 hrs by broth microdilution method; format: functional; conditions: VRSA4, 18 h; summary of the method: as §1
Staphylococcus aureus [9] = assay: Antibacterial activity against vancomycin-resistant Staphylococcus aureus VRSA10 after 20 hrs by broth microdilution method; format: functional; conditions: VRSA10, 20 h; summary of the method: as §2
Staphylococcus aureus [10] = assay: Bactericidal activity against vancomycin-resistant Staphylococcus aureus VRSA10 after 18 hrs by broth microdilution method; format: functional; conditions: VRSA10, 18 h; summary of the method: as §1
Staphylococcus aureus [11] = assay: Bactericidal activity against methicillin-resistant Staphylococcus aureus USA400 assessed as time required to reduce log10CFU of bacterial load at 4 times MIC by time kill assay; format: functional
Staphylococcus aureus [12] = assay: Bactericidal activity against methicillin-resistant Staphylococcus aureus USA400 infected in mouse J774 cells assessed as reduction in colony forming units at 16 ug/ml after 24 hrs by time kill assay relative to control; format: functional
Summary of the method: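 J774 murine macrophages in DMEM/10% FBS infected with MRSA USA400 at MOI ~100:1 for 1 h, extracellular bacteria killed with gentamicin 50 µg/mL; treated at 16 µg/mL in triplicate; after 4, 8 or 24 h cells washed, lysed with 0.1% Triton X-100, plated for CFU; percent reduction versus untreated, t-test.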

Staphylococcus aureus [13] = assay: Bactericidal activity against methicillin-resistant Staphylococcus aureus USA400 NRS123 clinical isolate assessed as disruption of bacterial membrane by measuring leakage of 260 nM absorbing material at 5 times MIC after 30 mins by spectrophotometric method; format: functional
Staphylococcus aureus [14] = assay: Bactericidal activity against methicillin-resistant Staphylococcus aureus USA400 NRS123 clinical isolate assessed as disruption of bacterial membrane by measuring leakage of 280 nM absorbing material at 5 times MIC after 30 mins by spectrophotometric method; format: functional
Staphylococcus aureus [15] = assay: Antibacterial activity against methicillin-resistant Staphylococcus aureus USA400 infected in Caenorhabditis elegans AU37 harboring (sek-1(km4);glp-4(bn2)I) mutant assessed as reduction in colony forming units at 10 ug/ml after 20 hrs by microscopic method relative to control; format: functional; design: scale not given: the % may be the effect or the level left
Summary of the method: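 C. elegans AU37 L4/adult worms infected on MRSA USA400 lawn 6 h, washed in M9; 15-25 worms per well treated with 10 µg/mL in triplicate for 20 h, PBS negative control; worms lysed with silicon carbide, plated on TSA with 5 µg/mL nalidixic acid, 37 °C 18 h; CFU per worm, Student's t-test with Holm-Sidak correction.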

[16] = Intrinsic clearance in human liver microsomes in presence of NADPH by LC-MS/MS method; format: ADME, microsome; conditions: read-out: CLH
[17] = Half life in human liver microsomes in presence of NADPH by LC-MS/MS method; format: ADME, microsome
[18] = Intrinsic clearance in human liver microsomes in absence of NADPH by LC-MS/MS method; format: ADME, microsome; conditions: read-out: CLH
[19] = Half life in human liver microsomes in absence of NADPH by LC-MS/MS method; format: ADME, microsome
Staphylococcus aureus [20] = assay: Antibacterial activity against Staphylococcus aureus RN4220 NRS107 clinical isolate after 20 hrs by broth microdilution method; format: functional; conditions: RN4220 NRS107, 20 h; summary of the method: as §2
Staphylococcus aureus [21] = assay: Antibacterial activity against methicillin-resistant Staphylococcus aureus USA400 NRS123 clinical isolate after 20 hrs by broth microdilution method; format: functional; conditions: USA400 NRS123, 20 h; summary of the method: as §2
Staphylococcus aureus [22] = assay: Antibacterial activity against methicillin-resistant Staphylococcus aureus USA200 NRS383 clinical isolate after 20 hrs by broth microdilution method; format: functional; conditions: USA200 NRS383, 20 h; summary of the method: as §2
Staphylococcus aureus [23] = assay: Antibacterial activity against methicillin-resistant Staphylococcus aureus USA300 NRS384 clinical isolate after 20 hrs by broth microdilution method; format: functional; conditions: USA300 NRS384, 20 h; summary of the method: as §2
HaCaT [24] = assay: Cytotoxicity against human HaCaT cells up to 64 ug/ml after 2 hrs by MTS assay; format: cell-based
Summary of the method: (§3)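 Keratinocytes grown in DMEM with 10% FBS at 37 °C, 5% CO2; exposed in triplicate to 8, 16, 32 and 64 µg/mL for 2 h. DMSO-matched controls. MTS added for 4 h, absorbance at 490 nm. Viability expressed as % of DMSO-treated cells (mean of triplicate ± SD); one-way ANOVA with Dunnett's test, P < 0.05.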

Staphylococcus aureus [25] = assay: Antibacterial activity against methicillin-resistant Staphylococcus aureus USA400 NRS123 clinical isolate preincubated followed by bacterial subculturing for 2 weeks; format: functional
Staphylococcus aureus [26] = assay: Antibacterial activity against methicillin-resistant Staphylococcus aureus USA100 NRS382 clinical isolate preincubated followed by bacterial subculturing for 2 weeks; format: functional
Staphylococcus aureus [27] = assay: Antibacterial activity against methicillin-resistant Staphylococcus aureus USA200 NRS383 clinical isolate preincubated followed by bacterial subculturing for 2 weeks; format: functional
Staphylococcus aureus [28] = assay: Antibacterial activity against methicillin-resistant Staphylococcus aureus USA300 NRS384 clinical isolate preincubated followed by bacterial subculturing for 2 weeks; format: functional
HaCaT [29] = assay: Cytotoxicity against human HaCaT cells up to 32 ug/ml after 2 hrs by MTS assay; format: cell-based; summary of the method: as §3
J774 = assay: Cytotoxicity against mouse J774 cells at 8 ug/ml after 24 hrs by MTS assay; format: cell-based; conditions: j774, 24 h
Summary of the method: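 Murine macrophages cultured in DMEM plus 10% FBS, 37 °C, 5% CO2; compounds at 8, 16, 32, 64 µg/mL in triplicate for 24 h against DMSO-matched controls. MTS reagent 4 h, read at OD490. Viability as % of DMSO control (triplicate mean ± SD); one-way ANOVA, Dunnett's post hoc, P < 0.05.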

[30] = Apparent permeability across apical to basolateral side in human Caco2 cells at 10 uM after 2 hrs by LC-MS/MS method; format: ADME, cell-based; conditions: Caco-2
[31] = Apparent permeability across basolateral to apical side in human Caco2 cells at 10 uM after 2 hrs by LC-MS/MS method; format: ADME, cell-based; conditions: Caco-2

CN[C@H](CC(C)C)C(=O)N[C@H]1C(=O)N[C@@H](CC(N)=O)C(=O)N[C@H]2C(=O)N[C@H]3C(=O)N[C@H](C(=O)N[C@H](C(=O)O)c4cc(O)cc(O)c4-c4cc3ccc4O)[C@H](O)c3ccc(c(Cl)c3)Oc3cc2cc(c3O[C@@H]2O[C@H](CO)[C@@H](O)[C@H](O)[C@H]2O[C@H]2C[C@](C)(N)[C@H](O)[C@H](C)O2)Oc2ccc(cc2Cl)[C@H]1O [VANCOMYCIN]
MBC (Staphylococcus aureus [1]): 1 µg/mL (≈ 0.69 µM)
MBC (Staphylococcus aureus [2]): 0.5 µg/mL (≈ 0.345 µM)
MIC (Staphylococcus aureus [3]): < 1 µg/mL
MBC (Staphylococcus aureus [4]): < 1 µg/mL
MBC (Staphylococcus aureus [5]): 0.5 µg/mL (≈ 0.345 µM)
MBC (Staphylococcus aureus [6]): 1 µg/mL (≈ 0.69 µM)
MIC (Staphylococcus aureus [7]): > 128 µg/mL
MBC (Staphylococcus aureus [8]): > 128 µg/mL
MIC (Staphylococcus aureus [9]): > 128 µg/mL
MBC (Staphylococcus aureus [10]): > 128 µg/mL
Time (Staphylococcus aureus [11]): 24 h
Activity (Staphylococcus aureus [12]): inactive
Activity (Staphylococcus aureus [13]): inactive
Activity (Staphylococcus aureus [14]): inactive
Activity (Staphylococcus aureus [15]): 25%

Cc1ncc2n1-c1ccc(Cl)cc1C(c1ccccc1F)=NC2 [MIDAZOLAM]
microsomal CLint [16]: 402 µL/min/mg
half-life [17]: 5.7 min
microsomal CLint [18]: < 9.6 µL/min/mg
half-life [19]: > 240 min

CCCCCOc1ccc(NC(=O)Nc2ccc(/C(C)=N/NC(=N)N)cc2)cc1
MIC (Staphylococcus aureus [20]): 4 µg/mL (≈ 10.1 µM)
MBC (Staphylococcus aureus [1]): 8 µg/mL (≈ 20.2 µM)
MIC (Staphylococcus aureus [21]): 4 µg/mL (≈ 10.1 µM)
MBC (Staphylococcus aureus [2]): 16 µg/mL (≈ 40.4 µM)
MIC (Staphylococcus aureus [3]): 4 µg/mL (≈ 10.1 µM)
MBC (Staphylococcus aureus [4]): 4 µg/mL (≈ 10.1 µM)
MIC (Staphylococcus aureus [22]): 4 µg/mL (≈ 10.1 µM)
MBC (Staphylococcus aureus [5]): 4 µg/mL (≈ 10.1 µM)
MIC (Staphylococcus aureus [23]): 4 µg/mL (≈ 10.1 µM)
MBC (Staphylococcus aureus [6]): 4 µg/mL (≈ 10.1 µM)
MIC (Staphylococcus aureus [7]): 4 µg/mL (≈ 10.1 µM)
MBC (Staphylococcus aureus [8]): 4 µg/mL (≈ 10.1 µM)
MIC (Staphylococcus aureus [9]): 4 µg/mL (≈ 10.1 µM)
MBC (Staphylococcus aureus [10]): 8 µg/mL (≈ 20.2 µM)
Activity (HaCaT [24]): Non-Toxic
Activity (Staphylococcus aureus [25]): Active
Activity (Staphylococcus aureus [26]): Active
Activity (Staphylococcus aureus [27]): Active
Activity (Staphylococcus aureus [28]): Active

C/C(=N\NC(=N)N)c1ccc(NC(=O)Nc2ccc(OCCC(C)C)cc2)cc1
MIC (Staphylococcus aureus [20]): 2 µg/mL (≈ 5.04 µM)
MBC (Staphylococcus aureus [1]): 4 µg/mL (≈ 10.1 µM)
MIC (Staphylococcus aureus [21]): 2 µg/mL (≈ 5.04 µM)
MBC (Staphylococcus aureus [2]): 4 µg/mL (≈ 10.1 µM)
MIC (Staphylococcus aureus [3]): 4 µg/mL (≈ 10.1 µM)
MBC (Staphylococcus aureus [4]): 4 µg/mL (≈ 10.1 µM)
MIC (Staphylococcus aureus [22]): 2 µg/mL (≈ 5.04 µM)
MBC (Staphylococcus aureus [5]): 4 µg/mL (≈ 10.1 µM)
MIC (Staphylococcus aureus [23]): 2 µg/mL (≈ 5.04 µM)
MBC (Staphylococcus aureus [6]): 4 µg/mL (≈ 10.1 µM)
MIC (Staphylococcus aureus [7]): 4 µg/mL (≈ 10.1 µM)
MBC (Staphylococcus aureus [8]): 4 µg/mL (≈ 10.1 µM)
MIC (Staphylococcus aureus [9]): 2 µg/mL (≈ 5.04 µM)
MBC (Staphylococcus aureus [10]): 4 µg/mL (≈ 10.1 µM)
Time (Staphylococcus aureus [11]): <=4 hr
Activity (HaCaT [29]): Non-Toxic
Activity (J774): Toxic
Activity (Staphylococcus aureus [13]): inactive
Activity (Staphylococcus aureus [14]): inactive
Activity (Staphylococcus aureus [25]): Active
Activity (Staphylococcus aureus [26]): Active
Activity (Staphylococcus aureus [27]): Active
Activity (Staphylococcus aureus [28]): Active

CC(=O)CC(c1ccccc1)c1c(O)c2ccccc2oc1=O (stereo not given) [WARFARIN]
microsomal CLint [16]: < 9.6 µL/min/mg
microsomal CLint [18]: < 9.6 µL/min/mg
Papp A→B at 2 h, 10 µM [30]: 27.7 ×10⁻⁶ cm/s
Papp B→A at 2 h, 10 µM [31]: 20.3 ×10⁻⁶ cm/s
